Measurements as given in PubChem BioAssay.
Active and inactive are the calls of the source.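 The calls were made as follows, unless noted: active = viability loss from added drug above about 55%, and viability with drug at most 40%, in both replicates (limit read from the data, passing the limit was not always enough); inconclusive = both conditions met in only one replicate; inactive = neither replicate meets both conditions.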

How the values were obtained:
[1] = reducers of endogenous Her2 protein level, primary screen, SKBR3 breast tumor cells, AlphaScreen, ATP viability (AID 461;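 active = Her2 level under about 52% in both replicate screens, with viability over 70% of control, limit read from the data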;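 as to Her2 level: lower value means less Her2 protein in the cells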;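 as to viability: percent of carrier control wells set as 100% viability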); settings: 18-24 h, measured here: SKBR3 viability, ATP luminescence, at 10 µM
[2] = molecular target: Receptor tyrosine-protein kinase erbB-2 (Homo sapiens) (UniProt P04626); experiment: as above; settings: 18-24 h, at 10 µM, stronger effect = lower value
[3] = SK-BR-3 cell growth inhibitors, pilot screen, 24 h, human (AID 572;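 active = viability at or below 10% of carrier control in both of two separate runs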;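 also: compound exposure lasted between 18 and 24 h rather than exactly 24 h; 100% = carrier-treated control wells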); settings: SK-BR-3 viability, CellTiter-Glo luminescence, at 10 µM, stronger effect = lower value
[4] = HUVEC growth inhibition – cell-based, human, primary screen (AID 575;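 active = viability at or below 30% in both replicate assays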;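 also: 100% = median of untreated cell wells with 0.1% DMSO on each plate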); settings: HUVEC proliferation, CellTiter-Glo luminescence, 72 h; at 10 µM; stronger effect = lower value
Procedure, shortened: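 Test system: HUVEC primary cells. Quantity: 1250 endothelial cells in each well. Dosing: single-point 10 µM, DMSO 0.1% final. Incubation: 72 h treatment at 37 °C. Measured by: CTG luminescence. Control set: DMSO cell controls and MePR drug controls. Plate: collagen-coated 384-well format.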

[5] = growth inhibitors of H69AR lung tumor, primary screen, human, duplicate replicates (AID 580;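 active = viability at or under a set limit in both replicates, limit being median viability minus 3 SD, cut at about 48% in these data, passing the limit was not always enough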;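 also: 100% = mean luminescence of untreated wells and 0% = no signal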); settings: H69AR lung tumor cells viability, ATP luminescence, 72 h; at 10 µM; stronger effect = lower value
[6] = reversal of MRP1-mediated doxorubicin resistance, pilot screen, H69AR cells, doxorubicin co-treatment (AID 601); settings: CellTiter-Glo, 72 h, at 10 µM; for differential viability (reversal): stronger effect = higher value
[7] = 384-well plate pilot, post-Golgi transport modulator project, inhibition of yeast transport mutant growth (AID 636; in the data active = inhibition above about 31%); settings: absorbance 615 nm, about 18 h, stronger effect = higher value
[8] = growth suppression of yeast trafficking mutant, preliminary HTS, modulators of trafficking downstream of Golgi apparatus project, 1536-format plate, OD 615 nm (AID 637; in the data active = inhibition above about 30%); settings: yeast transport mutant growth, absorbance 615 nm, 18 h; stronger effect = higher value
[9] = H69AR cells + 2 uM doxorubicin, measured here: viability with 2 uM doxorubicin, stronger effect = lower value
[10] = H69AR cells, compound alone cytotoxicity

Receptor tyrosine-protein kinase erbB-2 (Homo sapiens), sequence (P04626 whole entry, looked up): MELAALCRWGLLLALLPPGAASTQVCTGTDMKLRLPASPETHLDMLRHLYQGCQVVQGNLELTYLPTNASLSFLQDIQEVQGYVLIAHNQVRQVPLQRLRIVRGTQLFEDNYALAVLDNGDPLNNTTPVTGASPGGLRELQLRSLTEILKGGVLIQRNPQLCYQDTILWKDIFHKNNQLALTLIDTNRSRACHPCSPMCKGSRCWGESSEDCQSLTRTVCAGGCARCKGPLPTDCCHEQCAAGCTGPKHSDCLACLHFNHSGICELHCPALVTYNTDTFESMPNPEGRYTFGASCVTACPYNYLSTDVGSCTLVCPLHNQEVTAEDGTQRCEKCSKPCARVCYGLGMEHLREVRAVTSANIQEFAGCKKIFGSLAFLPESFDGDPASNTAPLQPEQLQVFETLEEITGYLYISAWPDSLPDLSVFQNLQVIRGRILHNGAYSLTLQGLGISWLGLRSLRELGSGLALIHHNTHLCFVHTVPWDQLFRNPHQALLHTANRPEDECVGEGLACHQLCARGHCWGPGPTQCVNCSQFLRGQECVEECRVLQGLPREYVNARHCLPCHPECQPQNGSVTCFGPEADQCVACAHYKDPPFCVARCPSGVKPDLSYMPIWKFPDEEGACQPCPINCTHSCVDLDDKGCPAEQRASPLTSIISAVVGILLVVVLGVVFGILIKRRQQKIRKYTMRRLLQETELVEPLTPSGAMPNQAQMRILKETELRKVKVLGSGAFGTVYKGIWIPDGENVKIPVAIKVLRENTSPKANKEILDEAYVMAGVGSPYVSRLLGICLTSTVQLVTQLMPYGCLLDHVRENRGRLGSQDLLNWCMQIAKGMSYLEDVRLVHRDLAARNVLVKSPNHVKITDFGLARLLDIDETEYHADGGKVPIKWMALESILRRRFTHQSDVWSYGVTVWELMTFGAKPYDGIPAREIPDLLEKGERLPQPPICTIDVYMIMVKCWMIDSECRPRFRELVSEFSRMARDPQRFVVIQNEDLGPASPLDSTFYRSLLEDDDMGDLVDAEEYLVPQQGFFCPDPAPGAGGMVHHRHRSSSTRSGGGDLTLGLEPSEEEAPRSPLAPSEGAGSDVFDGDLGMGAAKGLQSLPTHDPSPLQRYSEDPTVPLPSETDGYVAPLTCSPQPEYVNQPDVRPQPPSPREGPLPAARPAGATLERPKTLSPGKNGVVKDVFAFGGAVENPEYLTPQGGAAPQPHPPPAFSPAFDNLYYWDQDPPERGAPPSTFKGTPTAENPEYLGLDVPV

Structure (SMILES)	viability [1] [%]	Her2 level [2]	viability [3]	viability [4]	viability [5]	differential viability (reversal) ([6]; H69AR cells + 2 uM doxorubicin)	viability [6, 9] [%]	viability [6, 10] [%]	inhibition [7]	inhibition [8]
CCCCn1nc(C(=O)N2CCc3ccccc32)c2ccccc2c1=O	81.5	110% (inactive)	81.5% (inactive)	91.8% (inactive)	93.9% (inactive)	-11.2% (inactive)	105	93.9	-0.4% (inactive)	-10.6% (inactive)
COc1cc(C(=O)N2CCC(NC(=O)C(Cc3ccc(C)cc3)NC(C)=O)CC2)cc(OC)c1OC (stereo not given)	92	86% (inactive)	92% (inactive)	97.8% (inactive)	98% (inactive)	7.71% (inactive)	90.3	98	-2.84% (inactive)	0.16% (inactive)
Cc1nc(SCc2ccc(Br)cc2)[nH]c(=O)c1C	83.5	85.5% (inactive)	83.5% (inactive)	60.7% (inactive)	92.1% (inactive)	9.71% (inactive)	82.4	92.1	-5.14% (inactive)	0.82% (inactive)
CCc1nc(N)c(C#N)c(-c2ccncc2)c1C	102	95% (inactive)	102% (inactive)	89.2% (inactive)	102% (inactive)	21.1% (inactive)	80.6	102	-4.27% (inactive)	-0.82% (inactive)
Cc1nc2ccccn2c1/C(O)=C1\C(=O)C(=O)N(CCN2CCOCC2)C1c1cccs1 (stereo not given)	94.5	90.5% (inactive)	94.5% (inactive)	108% (inactive)	98.7% (inactive)	4.16% (inactive)	94.6	98.7	-8.78% (inactive)	0.67% (inactive)
COCCCN(C(C)=O)c1nc(-c2ccccc2)cs1	91	85.5% (inactive)	91% (inactive)	65.5% (inactive)	94% (inactive)	9.96% (inactive)	84.1	94	-7.81% (inactive)	-3.17% (inactive)
COc1ccc(C2=Nn3c(nnc3-c3cccnc3)SC2)cc1	83.5	93.5% (inactive)	83.5% (inactive)	97.1% (inactive)	64.7% (inactive)	-16.5% (inactive)	81.2	64.7	-6.32% (inactive)	0.48% (inactive)
CC(C)COc1ccc(C2NC(=O)NC2=O)cc1 (stereo not given)	85.5	106% (inactive)	85.5% (inactive)	96.3% (inactive)	103% (inactive)	-0.53% (inactive)	103	103	-0.52% (inactive)	-8.67% (inactive)
CCNS(=O)(=O)c1c(C)cc(N2CCCC2=O)cc1C	95.5	109% (inactive)	95.5% (inactive)	112% (inactive)	98.8% (inactive)	8.17% (inactive)	90.6	98.8	-3.87% (inactive)	-1.31% (inactive)
CC1CN(C(=O)c2scc3c2OCCO3)CC(C)O1 (stereo not given)	102	76% (inactive)	102% (inactive)	101% (inactive)	104% (inactive)	12.1% (inactive)	91.9	104	-7.3% (inactive)	5.24% (inactive)
Cc1nc(/N=C\N(C)C)sc1C(=O)Nc1ccccc1	93	82% (inactive)	93% (inactive)	100% (inactive)	96.2% (inactive)	1.87% (inactive)	94.3	96.2	-5.81% (inactive)	-8% (inactive)
COCCOC(=O)c1c(C)oc2ccc(NS(=O)(=O)c3ccc(F)cc3)cc12	85.5	90.5% (inactive)	85.5% (inactive)	93% (inactive)	90.5% (inactive)	-4.71% (inactive)	95.2	90.5	-2.43% (inactive)	2.7% (inactive)
O=C(NCc1cccs1)c1cc2c(s1)CCCC2	92.5	102% (inactive)	92.5% (inactive)	85.8% (inactive)	97.6% (inactive)	5.47% (inactive)	92.2	97.6	0.65% (inactive)	2.13% (inactive)
O=C(N1CCCCCC1)N1CCN(C(=O)N2CCOCC2)CC1	105	104% (inactive)	105% (inactive)	94.9% (inactive)	98.9% (inactive)	5.18% (inactive)	93.7	98.9	0.92% (inactive)	-8.55% (inactive)
Cc1ccc(NC(=O)CSc2nnc(NC(=O)CN3CCOCC3)s2)cc1	102	82% (inactive)	102% (inactive)	98% (inactive)	94.1% (inactive)	9.71% (inactive)	84.4	94.1	-5.33% (inactive)	-2.46% (inactive)
Cc1ccc2oc(C(=O)Nc3c(C)n(C)n(-c4ccccc4)c3=O)c(C)c2c1	84.5	102% (inactive)	84.5% (inactive)	97.2% (inactive)	104% (inactive)	20.3% (inactive)	83.6	104	-7.4% (inactive)	-10.3% (inactive)
CCOC(=O)c1cccc(NC(=O)c2ccco2)c1	95.5	92.5% (inactive)	95.5% (inactive)	114% (inactive)	91.9% (inactive)	3.72% (inactive)	88.1	91.9	-0.77% (inactive)	-1.17% (inactive)
CCC(C)(C(=O)NC1CCCCC1)N(CC1CCCO1)C(=O)c1ccccn1 (stereo not given)	82	99% (inactive)	82% (inactive)	91.6% (inactive)	89% (inactive)	-1.55% (inactive)	90.6	89	-0.26% (inactive)	-1.15% (inactive)
Clc1ccc(Cl)c(-c2ccc(/C=N/c3ncn[nH]3)o2)c1	105	81% (inactive)	105% (inactive)	64.5% (inactive)	72.8% (inactive)	-11.9% (inactive)	84.8	72.8	-6.8% (inactive)	4.59% (inactive)
Cc1cc(C)cc(-n2nnc(C(=O)NCc3ccco3)c2N)c1	101	82% (inactive)	101% (inactive)	89.4% (inactive)	88.5% (inactive)	-4.65% (inactive)	93.2	88.5	-0.14% (inactive)	-4.92% (inactive)
O=C(CSc1nnc2ncccn12)N1CCCCCC1	102	85% (inactive)	102% (inactive)	103% (inactive)	107% (inactive)	15.6% (inactive)	91.3	107	-3.84% (inactive)	-7.3% (inactive)
CN(CC(=O)NCCC1=CCCCC1)S(=O)(=O)c1ccc2c(c1)CCC(=O)N2	79	113% (inactive)	79% (inactive)	91.3% (inactive)	110% (inactive)	18% (inactive)	91.7	110	-2.27% (inactive)	-1.48% (inactive)
CCOC(=O)c1c(NC(=O)c2ccn(CC)n2)sc2c1CCCC2	88	70% (inactive)	88% (inactive)	75.5% (inactive)	77.2% (inactive)	-15% (inactive)	92.2	77.2	-4.74% (inactive)	1.67% (inactive)
COc1ccccc1-n1cnc(N)c1C(C)=O	110	103% (inactive)	110% (inactive)	105% (inactive)	103% (inactive)	-0.75% (inactive)	104	103	-4.21% (inactive)	7.7% (inactive)
O=C(c1ccccc1)N1CCCCC(Sc2nnnn2-c2ccccc2)C1=O (stereo not given)	89.5	104% (inactive)	89.5% (inactive)	82.7% (inactive)	104% (inactive)	12.6% (inactive)	91.1	104	-6.13% (inactive)	-0.32% (inactive)
COc1ccc2[nH]c(=O)c(CN(CC3CCCO3)C(=O)Nc3ccc(F)cc3)cc2c1 (stereo not given)	84.5	113% (inactive)	84.5% (inactive)	26.1% (active)	39.4% (active)	-8.38% (inactive)	47.8	39.4	-0.68% (inactive)	2.46% (inactive)
Cc1ccc(NC(=O)C2CCCN(S(=O)(=O)c3cnc[nH]3)C2)cc1C (stereo not given)	95	110% (inactive)	95% (inactive)	102% (inactive)	100% (inactive)	5.56% (inactive)	94.6	100	-5.6% (inactive)	-2.3% (inactive)
Cc1nc(=S)n(-c2ccccc2)[nH]1	104	107% (inactive)	104% (inactive)	107% (inactive)	107% (inactive)	2.28% (inactive)	105	107	-3.2% (inactive)	-9.35% (inactive)
Cc1ccc(C)c(N2CCN(C(=O)C3CCN(S(=O)(=O)c4c(C)noc4C)CC3)CC2)c1	104	72% (inactive)	104% (inactive)	74.8% (inactive)	83.4% (inactive)	27.8% (inactive)	55.6	83.4	-2.89% (inactive)	-3.97% (inactive)
